Experimental data collected from several papers.
Lines come from different studies, so protocols differ.
Target: Serine/threonine-protein kinase PLK3 (PLK3, Homo sapiens, UniProt Q9H4B4)

Cc1ccc(Nc2nccc(N(C)c3ccc4c(C)n(C)nc4c3)n2)cc1S(N)(=O)=O  inhibition (enzyme activity; inhibitor; 0.3 µM): -9%
O=C(Nc1cnn(-c2csc(C(=O)NC3COC3)c2)c1)Nc1c(F)cccc1Cl  remaining activity (enzyme activity; inhibitor; 5 µM): 96%
CNC(=O)c1cc(Oc2ccc(NC(=O)Nc3ccc(Cl)c(C(F)(F)F)c3)cc2)ccn1  inhibition (enzyme activity; inhibitor; 10 µM): -14%
CS(=O)(=O)Nc1cccc(-c2csc(NC(=O)CSc3nc4nccnc4c(=O)n3CCc3ccccc3)n2)c1  inhibition (enzyme activity; inhibitor; 10 µM): 6%
Nc1cnc(N2CCc3cc(S(=O)(=O)Nc4c(F)cc(Cl)cc4F)cc(N4CCCC4=O)c32)nc1  remaining binding (cell-free assay; competition with immobilised ligand; 1 µM): 100%
Cc1cnc(NC2CCOCC2)nc1-n1cnc(C(=O)NC(CN)c2cc(F)cc(Cl)c2)c1 (stereo not shown)  remaining activity (enzyme activity; inhibitor; radiometric; 1 µM): 88%
CN1CCN(c2cnc3c(C4CCN(C(=O)c5ccc(OC(F)(F)F)cc5N)CC4)ncnc3c2)CC1  remaining binding (cell-free assay; competition with immobilised ligand; 1 µM): 100%
N#CCCc1ccc2c(c1)-c1[nH]c3ccc([N+](=O)[O-])cc3c1CC(=O)N2  remaining signal (cell-free assay; 0.5 µM): 99.7%
CC(C)(O)[C@H]1CC[C@H](Nc2ccc3ncc(-c4cccc(C(F)(F)F)c4)n3n2)CC1  remaining activity (enzyme activity; inhibitor; 1 µM): 102%
CCN(CC)CCNC(=O)c1c(C)[nH]c(/C=C2\C(=O)Nc3ccc(F)cc32)c1C  inhibition (enzyme activity; inhibitor; 10 µM): -4%
O=c1cc(N2CCOCC2)oc2c(-c3ccccc3)cccc12  remaining signal (cell-free assay; 0.5 µM): 71.9%
O=C(Nc1cnn(-c2csc(C(=O)NC3COC3)c2)c1)Nc1ccccc1Cl  remaining activity (enzyme activity; inhibitor; 5 µM): 96.1%
C[C@@]1(Cc2ccc(C#N)cc2)C(=O)N(c2cc(Cl)cc(Cl)c2)c2ncc(C(=O)NC3(c4nc(C5CCC5)no4)CC3)n21  remaining binding (cell-free assay; competition with immobilised ligand; 1 µM): 100%
COc1cc(-c2cc(-c3ccc(N4CCNCC4)cc3)cnc2C)cc(OC)c1OC  inhibition (enzyme activity; inhibitor; 0.1 µM): 4%
CSc1cccnc1N1CCN(Cc2nc3ccccc3[nH]2)CC1  remaining binding (cell-free assay; competition with immobilised ligand; 1 µM): 80%
CCN(CC)c1ccc(C2=NNC(=O)CC2C)cc1[N+](=O)[O-] (stereo not shown)  remaining activity (enzyme activity; inhibitor; 10 µM): 104%
CC/C(=N\NC(=O)NCc1cccc(O)c1)c1ccc(O)c(C)c1O  inhibition (enzyme activity; inhibitor; 0.1 µM): 2.5%
CCCS(=O)(=O)Nc1ccc(F)c(C(=O)c2c[nH]c3ncc(-c4ccc(Cl)cc4)cc23)c1F  inhibition (enzyme activity; inhibitor; 1 µM): < 10%
COc1cc(Cl)c(C(=O)N[C@@H](CN[C@H]2CC[C@@H](N)CC2)Cc2ccc(C#N)cc2)cc1-c1ccc(CN[C@H](C)c2ccc(C)cc2)o1  remaining activity (enzyme activity; inhibitor; 1 µM): 105%
FC(F)(F)c1ccc2c(c1)nc(-c1cccnc1)n2C1CC1  remaining binding (cell-free assay; competition with immobilised ligand; 1 µM): 100%
CC(C)c1ccc(NC(=O)c2cccs2)c(-c2nc3ccccc3[nH]c2=O)c1  activity vs control (enzyme activity; inhibitor; 1 µM): 97%
O=C(N1CCS(=O)(=O)CC1)N1C[C@H](c2ccc(OC(F)(F)F)cc2)C[C@H](c2nc(C3CC3)no2)C1  remaining binding (cell-free assay; competition with immobilised ligand; 1 µM): 98%
COc1cc2ncnc(Nc3ccc(Oc4ccccc4)cc3C)c2cc1OC  inhibition (enzyme activity; inhibitor; 1 µM): -1%
O=C(NC[C@@H]1[C@H]2CN(C(=O)OCc3cc(C(F)(F)F)cc(C(F)(F)F)c3)C[C@@H]12)c1ccc2[nH]nnc2c1  remaining binding (cell-free assay; competition with immobilised ligand; 1 µM): 89%
CCCOc1ccc(OC)c(F)c1C(=O)c1ccc(C(=O)N[C@@H]2CNC[C@H]2NC(=O)c2ccc3[nH]ncc3c2)cc1  remaining activity (enzyme activity; inhibitor; 10 µM): 119%
